Data on 18 compounds can be found in ChEMBL document CHEMBL2417505, “Discovery of 7-azaindole based anaplastic lymphoma kinase (ALK) inhibitors: wild type and mutant (L1196M) active compounds with unique binding mode” (Bioorg Med Chem Lett, 2013).

For one assay, the species on record is Homo sapiens. Description: Selectivity ratio of IC50 for aurora A kinase (unknown origin) to IC50 for human recombinant ALK.
In assay [1] the target is ALK tyrosine kinase receptor (Homo sapiens, UniProt Q9UM73, L1196M). Kind of assay: Inhibition of human ALK L1196M mutant after 30 mins by TR-FRET assay. In outline:
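L1196M mutant ALK enzyme run in TR-FRET as for wild type (HEPES pH 7.1 buffer, ULight poly-GT substrate, Eu anti-phosphotyrosine detection, 30 min reaction) but with 0.5µM ATP; IC50.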
Background: In TR-FRET formats the signal depends on donor and acceptor labels being close together.

In assay [2] the target is T1, ALK tyrosine kinase receptor (Homo sapiens, UniProt Q9UM73). Kind of assay: Inhibition of wild type human recombinant ALK after 30 mins by TR-FRET assay.
Target sequence in this assay (Q9UM73 whole entry): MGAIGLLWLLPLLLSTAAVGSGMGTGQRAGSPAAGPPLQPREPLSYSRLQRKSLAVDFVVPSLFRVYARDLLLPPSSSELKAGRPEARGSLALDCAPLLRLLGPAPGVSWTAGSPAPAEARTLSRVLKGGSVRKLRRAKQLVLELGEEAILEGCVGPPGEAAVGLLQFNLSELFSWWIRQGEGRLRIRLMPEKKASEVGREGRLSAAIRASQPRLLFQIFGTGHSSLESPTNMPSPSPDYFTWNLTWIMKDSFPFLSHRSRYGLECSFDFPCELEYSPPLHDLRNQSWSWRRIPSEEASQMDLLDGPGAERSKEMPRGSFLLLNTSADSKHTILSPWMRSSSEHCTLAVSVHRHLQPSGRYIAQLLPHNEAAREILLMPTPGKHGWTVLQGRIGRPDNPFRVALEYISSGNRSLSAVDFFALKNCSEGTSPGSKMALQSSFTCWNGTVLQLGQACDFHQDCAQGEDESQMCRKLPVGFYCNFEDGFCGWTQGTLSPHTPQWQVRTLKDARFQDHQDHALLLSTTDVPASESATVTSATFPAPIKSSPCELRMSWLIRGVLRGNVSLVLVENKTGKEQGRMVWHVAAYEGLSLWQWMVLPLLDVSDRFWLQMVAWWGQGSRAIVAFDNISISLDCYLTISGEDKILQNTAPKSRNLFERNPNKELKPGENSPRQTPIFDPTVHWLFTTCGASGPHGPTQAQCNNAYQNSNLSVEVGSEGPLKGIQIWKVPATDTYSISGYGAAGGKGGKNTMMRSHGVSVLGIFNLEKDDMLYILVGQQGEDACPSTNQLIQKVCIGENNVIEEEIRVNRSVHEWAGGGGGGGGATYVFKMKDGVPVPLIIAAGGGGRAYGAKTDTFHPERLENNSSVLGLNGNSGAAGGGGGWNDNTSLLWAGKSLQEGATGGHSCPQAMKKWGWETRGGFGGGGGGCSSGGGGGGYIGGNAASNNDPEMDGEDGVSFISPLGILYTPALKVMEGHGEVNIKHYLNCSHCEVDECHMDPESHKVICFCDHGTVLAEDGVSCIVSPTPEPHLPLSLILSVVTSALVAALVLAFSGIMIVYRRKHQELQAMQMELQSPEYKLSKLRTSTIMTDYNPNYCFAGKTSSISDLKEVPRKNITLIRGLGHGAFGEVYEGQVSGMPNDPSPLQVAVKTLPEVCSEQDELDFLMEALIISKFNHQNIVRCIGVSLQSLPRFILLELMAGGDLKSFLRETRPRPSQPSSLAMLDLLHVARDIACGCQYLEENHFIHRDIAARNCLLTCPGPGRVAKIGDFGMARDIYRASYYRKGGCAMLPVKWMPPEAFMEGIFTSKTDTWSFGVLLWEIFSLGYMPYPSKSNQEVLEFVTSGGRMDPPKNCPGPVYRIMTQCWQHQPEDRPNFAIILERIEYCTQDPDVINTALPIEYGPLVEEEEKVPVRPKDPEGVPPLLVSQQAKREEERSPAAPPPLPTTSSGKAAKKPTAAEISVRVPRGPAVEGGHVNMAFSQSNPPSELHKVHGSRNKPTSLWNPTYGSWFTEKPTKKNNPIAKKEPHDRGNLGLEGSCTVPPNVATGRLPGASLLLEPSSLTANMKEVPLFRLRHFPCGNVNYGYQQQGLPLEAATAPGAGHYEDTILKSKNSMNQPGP
A further assay deals with KARPAS-299. Description: Cytotoxicity against human KARPAS299 cells after 72 hrs by XTT assay. The format is functional, cell-based. Conditions: KARPAS-299, 72 h.
Assay [3] concerns the target T2, Aurora kinase A (Homo sapiens) (UniProt O14965).
T2 sequence (whole entry): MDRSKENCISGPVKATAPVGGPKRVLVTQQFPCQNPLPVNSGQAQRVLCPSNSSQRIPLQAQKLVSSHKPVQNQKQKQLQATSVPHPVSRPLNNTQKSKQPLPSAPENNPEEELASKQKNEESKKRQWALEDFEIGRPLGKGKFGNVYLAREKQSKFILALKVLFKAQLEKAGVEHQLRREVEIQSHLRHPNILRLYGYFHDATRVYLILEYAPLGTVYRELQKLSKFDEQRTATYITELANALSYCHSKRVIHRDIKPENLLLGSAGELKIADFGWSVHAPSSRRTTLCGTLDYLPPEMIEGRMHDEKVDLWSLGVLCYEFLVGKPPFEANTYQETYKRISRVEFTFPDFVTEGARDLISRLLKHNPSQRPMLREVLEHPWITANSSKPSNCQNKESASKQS
Description: Inhibition of aurora A kinase (unknown origin) at 100 nM.

In assay [4] the target is T1, ALK tyrosine kinase receptor. Kind of assay: Inhibition of ALK in human KARPAS299 cells assessed as phosphorylated Stat3 level after 6 hrs by Western blotting analysis. The format is cell-based, KARPAS-299. In outline: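 Karpas 299 cells (4 × 10^5) treated 6 h at set concentrations, with crizotinib at 10 μM as positive control; lysed in RIPA, 30 µg lysate run on 10% SDS-PAGE, PVDF blot probed for phospho-Stat3 (Tyr705) and total Stat3; ECL detection; IC50 from blot densitometry.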
Target sequence in this assay (Q9UM73 whole entry): as the sequence (Q9UM73 whole entry) above

For assay [5] the target is unchanged. Description: Inhibition of ALK in human KARPAS299 cells assessed as phosphorylated ALK level. Conditions: for inhibition: KARPAS-299.
Assay [6] deals with Cyclin-dependent kinase 2 (Homo sapiens) (UniProt P24941). Kind of assay: Inhibition of CDK2 (unknown origin) at 100 nM.
The target of assay [7] is Hepatocyte growth factor receptor (Homo sapiens) (UniProt P08581). Description: Inhibition of c-Met (unknown origin) at 100 nM.
In assay [8] the target is Vascular endothelial growth factor receptor 2 (Homo sapiens) (UniProt P35968). Description: Inhibition of KDR (unknown origin) at 100 nM.
The target of assay [9] is Fibroblast growth factor receptor 1 (Homo sapiens) (UniProt P11362). Description: Inhibition of FGFR1 (unknown origin) at 100 nM.
Assay [10] deals with Macrophage-stimulating protein receptor (Homo sapiens) (UniProt Q04912). Kind of assay: Inhibition of RON (unknown origin) at 100 nM.

Sequence of ALK tyrosine kinase receptor (Homo sapiens, UniProt Q9UM73, L1196M) (Q9UM73 19-1620 L1196M limits assumed): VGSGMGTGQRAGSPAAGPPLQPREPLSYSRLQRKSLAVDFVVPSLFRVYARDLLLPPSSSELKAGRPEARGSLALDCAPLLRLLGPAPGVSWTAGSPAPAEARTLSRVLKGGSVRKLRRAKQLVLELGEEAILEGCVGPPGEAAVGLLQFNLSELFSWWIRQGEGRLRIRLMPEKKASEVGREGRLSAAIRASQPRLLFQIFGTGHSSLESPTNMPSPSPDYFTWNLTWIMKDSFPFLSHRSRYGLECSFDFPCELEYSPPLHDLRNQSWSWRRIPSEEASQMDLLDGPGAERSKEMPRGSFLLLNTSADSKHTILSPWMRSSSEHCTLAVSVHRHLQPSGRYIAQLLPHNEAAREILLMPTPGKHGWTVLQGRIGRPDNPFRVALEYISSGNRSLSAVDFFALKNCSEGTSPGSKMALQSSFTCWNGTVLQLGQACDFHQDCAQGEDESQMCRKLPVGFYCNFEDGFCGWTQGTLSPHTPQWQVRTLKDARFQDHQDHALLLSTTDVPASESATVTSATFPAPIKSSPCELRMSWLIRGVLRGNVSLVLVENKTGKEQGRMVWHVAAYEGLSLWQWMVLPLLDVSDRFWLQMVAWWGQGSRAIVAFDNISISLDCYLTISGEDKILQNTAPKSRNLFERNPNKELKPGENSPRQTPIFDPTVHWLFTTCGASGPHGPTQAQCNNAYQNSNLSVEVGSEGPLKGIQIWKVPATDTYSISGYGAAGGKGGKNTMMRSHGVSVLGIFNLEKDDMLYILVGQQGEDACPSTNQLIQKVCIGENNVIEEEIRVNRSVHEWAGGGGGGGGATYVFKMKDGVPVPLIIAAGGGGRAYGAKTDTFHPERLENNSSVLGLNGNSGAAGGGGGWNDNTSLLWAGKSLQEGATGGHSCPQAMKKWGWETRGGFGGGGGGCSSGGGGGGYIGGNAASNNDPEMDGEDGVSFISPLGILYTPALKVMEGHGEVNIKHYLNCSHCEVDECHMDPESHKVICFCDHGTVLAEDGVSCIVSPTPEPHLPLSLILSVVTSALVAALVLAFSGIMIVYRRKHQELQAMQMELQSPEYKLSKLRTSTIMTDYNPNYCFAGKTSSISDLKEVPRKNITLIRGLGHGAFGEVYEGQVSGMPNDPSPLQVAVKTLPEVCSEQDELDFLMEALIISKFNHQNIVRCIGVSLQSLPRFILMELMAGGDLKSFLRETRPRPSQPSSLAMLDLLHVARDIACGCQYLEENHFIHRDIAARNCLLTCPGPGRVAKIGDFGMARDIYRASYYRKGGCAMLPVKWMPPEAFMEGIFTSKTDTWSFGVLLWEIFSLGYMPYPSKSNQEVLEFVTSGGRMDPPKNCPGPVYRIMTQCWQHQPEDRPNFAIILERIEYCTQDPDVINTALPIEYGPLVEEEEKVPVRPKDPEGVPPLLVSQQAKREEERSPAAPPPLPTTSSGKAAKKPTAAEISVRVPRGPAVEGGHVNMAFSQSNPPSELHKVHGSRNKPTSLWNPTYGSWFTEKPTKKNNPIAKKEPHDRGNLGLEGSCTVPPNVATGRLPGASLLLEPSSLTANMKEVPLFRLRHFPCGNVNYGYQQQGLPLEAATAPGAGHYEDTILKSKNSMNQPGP
Sequence of Hepatocyte growth factor receptor (Homo sapiens) (P08581 whole entry): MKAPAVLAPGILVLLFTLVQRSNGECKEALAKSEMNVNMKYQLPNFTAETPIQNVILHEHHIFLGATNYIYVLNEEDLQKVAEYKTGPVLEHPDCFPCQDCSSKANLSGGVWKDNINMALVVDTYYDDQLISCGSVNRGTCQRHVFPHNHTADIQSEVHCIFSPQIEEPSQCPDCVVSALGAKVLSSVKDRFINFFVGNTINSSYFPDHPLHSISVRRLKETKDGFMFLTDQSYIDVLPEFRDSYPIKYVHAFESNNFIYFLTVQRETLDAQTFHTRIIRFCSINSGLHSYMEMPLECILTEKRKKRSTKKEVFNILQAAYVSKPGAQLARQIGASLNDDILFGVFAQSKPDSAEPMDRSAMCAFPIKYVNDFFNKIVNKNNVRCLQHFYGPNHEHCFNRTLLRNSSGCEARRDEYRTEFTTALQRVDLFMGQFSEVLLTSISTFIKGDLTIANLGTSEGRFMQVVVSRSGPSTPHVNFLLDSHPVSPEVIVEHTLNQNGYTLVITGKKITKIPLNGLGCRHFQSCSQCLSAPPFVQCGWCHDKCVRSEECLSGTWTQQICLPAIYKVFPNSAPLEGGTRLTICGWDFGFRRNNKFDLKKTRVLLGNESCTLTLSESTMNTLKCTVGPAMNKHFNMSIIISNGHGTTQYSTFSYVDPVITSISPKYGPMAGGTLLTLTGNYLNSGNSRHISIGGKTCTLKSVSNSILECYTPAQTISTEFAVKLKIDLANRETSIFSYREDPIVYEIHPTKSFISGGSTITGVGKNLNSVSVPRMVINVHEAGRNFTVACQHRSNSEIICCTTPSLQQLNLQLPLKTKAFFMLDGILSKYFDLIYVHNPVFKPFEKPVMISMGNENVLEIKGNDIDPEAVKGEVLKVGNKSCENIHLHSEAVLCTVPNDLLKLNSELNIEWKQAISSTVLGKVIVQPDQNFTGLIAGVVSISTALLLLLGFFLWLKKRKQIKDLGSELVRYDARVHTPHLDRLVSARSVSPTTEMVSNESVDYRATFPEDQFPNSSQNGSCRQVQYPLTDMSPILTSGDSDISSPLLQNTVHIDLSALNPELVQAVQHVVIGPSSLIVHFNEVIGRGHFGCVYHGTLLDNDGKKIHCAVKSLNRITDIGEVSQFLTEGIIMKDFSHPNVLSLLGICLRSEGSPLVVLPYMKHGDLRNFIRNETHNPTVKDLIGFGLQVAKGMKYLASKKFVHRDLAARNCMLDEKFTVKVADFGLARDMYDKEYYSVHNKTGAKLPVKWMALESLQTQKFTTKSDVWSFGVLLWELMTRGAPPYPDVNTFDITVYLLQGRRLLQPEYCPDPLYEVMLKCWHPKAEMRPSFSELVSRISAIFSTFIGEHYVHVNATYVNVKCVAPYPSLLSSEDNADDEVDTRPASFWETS

For the compound `Cc1nn(Cc2cccc(F)c2)cc1-c1c[nH]c2ncc(-c3cnn(C)c3)cc12`, in the assay filed under Homo sapiens, the Ratio IC50 is 6. The concentration for half-maximal inhibition (IC50) in assay [1] is 56 nM; in assay [2], 6 nM.
In the case of `Cn1cc(-c2cnc3[nH]cc(-c4cnn(Cc5cccc(O)c5)c4)c3c2)cn1`, the figures for the 50% inhibitory concentration (IC50) (in the assay on KARPAS-299; in [1]; in assay [2]) were 3360 nM, 200 nM and 41 nM, respectively. The same compound returned an inhibition in [3] of 93%.
Take `Cn1cc(-c2cnc3[nH]cc(-c4cnn(Cc5cccc(N)c5)c4)c3c2)cn1`: the results for the IC50 (in the assay with KARPAS-299; in [2]) were 3630 nM and 28 nM, respectively.
In the case of `Cn1cc(-c2cnc3[nH]cc(-c4cnn(Cc5ccc(F)cc5)c4)c3c2)cn1`, the 50% inhibitory concentration (IC50) stood at 1780 nM in the assay with KARPAS-299; 3010 nM in assay [4]; 3.91 µM in [5]; 256 nM in [1]; 70 nM in [2]. Besides, the inhibition entry in [5] was “Dose-dependent effect”; in assay [3] it was 74%.
Regarding `Cc1nn(Cc2cc(F)ccc2F)c(C)c1-c1c[nH]c2ncc(-c3cnn(C)c3)cc12`, the Ratio IC50 in the assay listed under Homo sapiens stood at 3. Besides, the IC50 in assay [1] worked out at 428 nM; in assay [2] it was 63 nM.
Consider `Cn1cc(-c2cnc3[nH]cc(-c4cnn(Cc5cc(F)ccc5F)c4)c3c2)cn1`, for which the IC50 was 1200 nM with KARPAS-299; 1590 nM in [4]; 0.9 µM in assay [5]; 124 nM in assay [1]; 29 nM in [2]. The values for the inhibition entry in assay [5] and in [3] were “Dose-dependent effect” and 75%, respectively.
With `Cn1cc(-c2cnc3[nH]cc(-c4cnn(Cc5cccc(C(=O)O)c5)c4)c3c2)cn1`, the IC50 with KARPAS-299 is above 10000 nM; in assay [1], 811 nM; in assay [2] it was 98 nM.
Turning to `Cn1cc(-c2cnc3[nH]cc(-c4cnn(Cc5cccc(C(F)(F)F)c5)c4)c3c2)cn1`, the IC50 in the assay with KARPAS-299 came to 1010 nM; in [1], 465 nM; in assay [2] it was 247 nM. In assay [3], the inhibition was 84%.
The like results for `Cn1cc(-c2cnc3[nH]cc(-c4cnn(Cc5cc(F)cc(F)c5)c4)c3c2)cn1` were, in that order, 664 nM, 47 nM, 6 nM and 74%.
Take `Cn1cc(-c2cnc3[nH]cc(-c4cnn(Cc5ccccc5F)c4)c3c2)cn1`: the IC50 in the assay on KARPAS-299 is 2090 nM; in [1], 223 nM; in [2], 85 nM. The compound also had an inhibition in assay [3] of 64%.
For `Cn1cc(-c2cnc3[nH]cc(-c4cnn(Cc5cccc(Cl)c5)c4)c3c2)cn1`, the IC50 is 855 nM with KARPAS-299; 986 nM in [4]; 3.12 µM in [5]; 143 nM in [1]; 30 nM in [2]. The inhibition result in [5] was “Dose-dependent effect”; in [3] it was 87%.
`Cn1cc(-c2cnc3[nH]cc(-c4cnn(Cc5cccc(C#N)c5)c4)c3c2)cn1`: the IC50 in the assay with KARPAS-299 was determined as 1610 nM; in assay [1], 150 nM; in assay [2] it was 32 nM. The compound also showed an inhibition in [3] of 85%.
Regarding `Cc1nn(Cc2cc(F)cc(F)c2)c(C)c1-c1c[nH]c2ncc(-c3cnn(C)c3)cc12`, in the assay listed under Homo sapiens, the Ratio IC50 was 30. Besides, the half-inhibitory concentration (IC50) was 310 nM in assay [1] and 26 nM in assay [2].
Regarding `Cn1cc(-c2cnc3[nH]cc(-c4cnn(Cc5cccc([N+](=O)[O-])c5)c4)c3c2)cn1`, the values for the 50% inhibitory concentration (IC50) (in the assay with KARPAS-299; in assay [2]) were 1850 nM and 70 nM, respectively.
Consider `Cc1nn(Cc2cccc(F)c2)c(C)c1-c1c[nH]c2ncc(-c3cnn(C)c3)cc12`, for which, in the assay filed under Homo sapiens, the Ratio IC50 worked out at 11. Moreover, the values for the 50% inhibitory concentration (IC50) in assay [1] and in assay [2] were 275 nM and 31 nM, respectively.
For `Cn1cc(-c2cnc3[nH]cc(-c4cnn(Cc5ccccc5)c4)c3c2)cn1`, the inhibition in [6] is 41%; in [7] it was 7%; in assay [8], 28%; in assay [3], 84%; in [9], 14%; in [10], 21%. For the same compound, the half-inhibitory concentration (IC50) in the assay with KARPAS-299 was 3000 nM; in assay [1], 141 nM; in assay [2], 90 nM.
Regarding `Cn1cc(-c2cnc3[nH]cc(-c4cnn(Cc5ccc(F)c(F)c5)c4)c3c2)cn1`, the half-inhibitory concentration (IC50) in the assay with KARPAS-299 was 2260 nM; in assay [4] it was 986 nM; in [5] it was 3.3 µM; in assay [1], 379 nM; in [2], 84 nM. In addition, the inhibition entry was “Dose-dependent effect” in assay [5] and 84% in assay [3].
For `Cn1cc(-c2cnc3[nH]cc(-c4cnn(Cc5cccc(F)c5)c4)c3c2)cn1`, the Ratio IC50 in the assay listed under Homo sapiens is 2. Besides, the half-maximal inhibitory concentration (IC50) is 466 nM in the assay with KARPAS-299; 138 nM in [4]; 0.219 µM in assay [5]; 35 nM in assay [1]; 5.6 nM in assay [2]. Moreover, the values for the inhibition entry in [5] and in assay [3] were “Dose-dependent effect” and 84%, respectively.

By IC50 is commonly meant the concentration needed to halve the response being measured. One may read the inhibition as the relative decrease from the control value, in per cent.
